FGF22 binding = binders of recombinant human FGF22 by thermal shift. Q9HCT0. SYPRO orange fluorescence; percent of sucrose octasulfate shift, DMSO zero. activity (Tm shift, normalised), % at 9.99 µM. actives 1.5% (n = 340,000). AID 651658;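 active = mean Tm shift, scaled 0 neutral to 100 positive control, at about 1.3% or above, every replicate too, limit read from the data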
HIV Env fusion = blocks HIV Env-driven cell-cell fusion; HeLa-JRFL Env/CEM21 cell fusion, luciferase; inhibition, % at 12.3 µM; actives 1.1% (n = 360,000); AID 651610;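 active = mean replicate inhibition score of at least 50 and every replicate individually at or above 50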;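 note: 0% = plate neutral controls and 100% = maraviroc near 300 nM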
ERAP1 inh = blocks human ERAP1 aminopeptidase activity. Q9NZ08. inhibition, % at 10.7 µM. actives 0.15% (n = 340,000). recombinant ERAP1, Leu-AMC fluorescence, 60 min;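 active = mean replicate inhibition of at least 30%, or all replicates individually reaching that 30% level; inactive = mean below 30% and not every replicate reaching it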;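 note: 0% = neutral control wells and 100% = L-leucinethiol positive control wells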
Target sequence (Q9NZ08 whole entry, looked up): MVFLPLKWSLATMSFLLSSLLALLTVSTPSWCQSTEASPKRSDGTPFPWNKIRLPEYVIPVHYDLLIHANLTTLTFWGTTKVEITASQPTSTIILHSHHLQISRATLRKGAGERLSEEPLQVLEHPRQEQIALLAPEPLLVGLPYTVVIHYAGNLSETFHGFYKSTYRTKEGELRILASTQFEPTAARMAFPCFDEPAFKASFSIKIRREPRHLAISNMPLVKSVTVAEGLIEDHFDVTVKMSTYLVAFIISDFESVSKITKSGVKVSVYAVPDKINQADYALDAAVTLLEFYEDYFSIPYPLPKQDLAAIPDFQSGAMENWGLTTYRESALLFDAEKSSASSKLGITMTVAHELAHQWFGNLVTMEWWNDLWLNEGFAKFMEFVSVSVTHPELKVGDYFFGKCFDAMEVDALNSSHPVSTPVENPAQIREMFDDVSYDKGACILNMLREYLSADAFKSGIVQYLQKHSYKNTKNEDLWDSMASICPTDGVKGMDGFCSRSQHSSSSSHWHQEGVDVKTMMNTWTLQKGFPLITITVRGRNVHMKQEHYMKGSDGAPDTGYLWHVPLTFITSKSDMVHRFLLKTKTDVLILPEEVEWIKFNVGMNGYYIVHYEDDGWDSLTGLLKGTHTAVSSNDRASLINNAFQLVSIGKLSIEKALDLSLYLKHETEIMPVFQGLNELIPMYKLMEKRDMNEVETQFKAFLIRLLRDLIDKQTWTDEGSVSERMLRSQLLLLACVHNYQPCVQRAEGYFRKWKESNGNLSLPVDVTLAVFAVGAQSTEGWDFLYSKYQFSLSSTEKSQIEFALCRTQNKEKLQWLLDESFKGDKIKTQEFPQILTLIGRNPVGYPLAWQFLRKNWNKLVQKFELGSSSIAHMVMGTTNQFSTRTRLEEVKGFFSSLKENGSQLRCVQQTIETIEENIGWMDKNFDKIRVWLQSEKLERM
Cneo AK release = causes C. neoformans cell lysis; adenylate kinase release luminescence, 4 h; normalised: neutral wells 0, clomiphene wells 100; lysis activity, % at 15 µM; actives 0.2% (n = 360,000);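 active = mean lysis activity across replicates of at least 80%, whatever share of replicates individually reach that level; inactive = mean lysis activity below 80%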
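Material – log-phase Cryptococcus neoformans yeast cells · Input – 5 × 10^6 yeast cells/mL · Medium – fresh YPD growth medium · Doses – single compound concentration per well · Timing – static 4 h at 37 °C with compound, 1 h detection · Detection – adenylate kinase release luminescence · Read-out – signal increase indicating cell lysis · Control set – Clomiphene as positive lysis control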
PGC1a acetyl inh = modulators of PGC1a acetylation; U2OS PGC1a acetylation, AlphaScreen anti-acetyl-lysine; with virally co-expressed GCN5 acetyltransferase; inhibition, % at 15.6 µM; actives 0.17% (n = 350,000); AID 651687;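 active = every replicate shows inhibition of at least 40%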;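 note: 0% = neutral control wells and 100% = positive control wells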
rRNA inh HTS = inhibitors of bacterial rRNA selective over humanized ribosomes | E. coli WT GFP vs humanized-ribosome RFP mutants, fluorescence, 24 h; active compounds read low; DMSO median 0, no signal -100 | actives 1.6% (n = 350,000) | GFP signal change (wild-type ribosome), % (test concentration not listed) | AID 720706;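 active = significant combined selectivity score with lowered wild-type GFP, culture density cut under 30%, mutant RFP and density less affected; inactive = any of these conditions unmet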
* marks the source's active call; other numbers are inactive results; ? = inconclusive; · = not tested or not shown; [ ] = another dose, or the depositor's remark. Sampled rows, rich in hits. Any-hit rate of the full collection: about 3.5%.

SMILES	FGF22 binding	HIV Env fusion	ERAP1 inh	Cneo AK release	PGC1a acetyl inh	rRNA inh HTS
CC(=O)N1N=C(c2ccccc2)CC1c1ccccc1 (stereo not given)	-0.2	12.4	-2.9	0.7	-1.4	-2.0
COc1cc(CNCCCN2CCOCC2)ccc1OCC(=O)NC(C)(C)C	43.7*	-10.3	2.3	·	·	24.6
Cc1ccc(S(=O)(=O)N2CCC[C@H]2C(=O)Nc2ccccc2C)cc1	0.1	0.7	-5.7	11.4	4.5	-7.8
COc1cc2ccc(=O)oc2cc1O	0.0	·	74.3*	2.9	5.0	5.5
Cc1sc2ncnc(N3CCC(C)CC3)c2c1C	·	·	·	1.3	6.0	·
COc1ccc(-n2c(SCC(=O)N3CCCCC3)nc3ccccc3c2=O)cc1	-0.1	-5.5	-2.5	1.8	·	11.9
Nc1nc(N)c(C=Nc2ccc(Br)cc2)c(Nc2ccc(Br)cc2)n1	-0.3	0.1	0.5	1.0	·	-24.6*
S=C(NCCc1ccccc1)Nc1cccc2cnccc12	-0.1	18.9	-4.0	1.5	17.8	-27.0*
O=C(CSc1nnc(SCc2ccccc2)s1)N/N=C/c1ccc(Cl)cc1Cl	-0.1	21.6	0.3	·	·	7.3
COc1cc(Br)c(CNc2cc(C)ccc2C)cc1OC	-0.1	18.4	-2.2	2.9	-0.1	-24.1*
CCOC(=O)[C@H]1[C@H]2COc3ccc(OC)cc3[C@@H]2N2C(=O)CN(Cc3ccc(Cl)cc3)C(=O)[C@@]12C	0.2	62.9*	-1.6	0.5	-0.2	-27.2
O=C(Cc1cccs1)Nc1cccc([N+](=O)[O-])c1	43.4*	10.5	2.0	·	·	2.0
CS(=O)(=O)N1N=C(c2ccco2)CC1c1cccc([N+](=O)[O-])c1 (stereo not given)	0.0	2.0	·	·	8.4	11.5
COCCOC(=O)N1C(=O)[C@@]2(c3cc(C#CCC(C(=O)OC)C(=O)OC)ccc31)[C@H](C(=O)Nc1nc3ccccc3s1)[C@H]1C(=O)O[C@H](c3ccccc3)[C@H](c3ccccc3)N1[C@@H]2c1ccccc1OCCO	-0.1	-3.4[16.7 µM]	-2.5	17.7	13.5	·
Oc1cccc(/C=N/Nc2cc(N3CCOCC3)nc(N3CCOCC3)n2)c1	·	·	·	-3.4	-5.6	·
CCOC(=O)CSc1c(-c2ccccc2)c2cc(Cl)ccc2[nH]c1=O	-0.3	6.3	-6.8	0.5	·	-1.9
Cn1c(=O)[nH]c(=O)c2c1nc(SCC(=O)O)n2CCOc1ccccc1	-0.2	14.1	-1.2	-1.3	·	8.9
COc1ccc2c(Cl)c(C(=O)NN3CCN(C)CC3)sc2c1	43.8*	0.6	1.8	1.3	15.0	-11.9
O=C(Cn1ncc(Cl)c(Cl)c1=O)NC(=O)NC1CCCCC1	-0.2	61.4*	-1.5	·	?	·
CC(=O)C1=C(c2ccc(Br)cc2)C(=O)c2ccccc2C1=O	·	140.9*	·	-21.0	·	·
COC(c1ccccc1)c1nnc(CCC(=O)N(C)CCc2ccccc2)o1 (stereo not given)	43.7*	-40.9	-4.1	·	·	·
Cc1ccsc1C(=O)C1CCCN(Cc2cn(C)nc2-c2ccccc2)C1 (stereo not given)	0.6	21.9	5.0	·	·	0.3
O=C(Cc1ccc(F)cc1)NCC1CCCO1 (stereo not given)	43.3*	-12.8	-1.5	0.7	9.1	20.1
COc1cc(/C=N/Nc2nc3ccccc3s2)cc([N+](=O)[O-])c1O	-0.1	2.7	0.0	0.8	8.9	-7.1
CCOc1ccc(N2C(=O)C3C(c4ccc(O)cc4)NC(CCSC)(C(=O)OC)C3C2=O)cc1 (stereo not given)	43.5*	-1.7	-1.5	·	3.9	-1.8
SMILES	FGF22 binding	HIV Env fusion	ERAP1 inh	Cneo AK release	PGC1a acetyl inh	rRNA inh HTS
Cc1c(C(=O)Nc2nc(-c3ccccn3)cs2)oc2ccccc12	·	·	·	0.4	12.5	·
O=[N+]([O-])c1ccc(Oc2cccc(F)c2)c2ccncc12	·	·	·	·	70.6*	·
COc1ccc(CCN2C(=O)CC(Cc3cccc(C)c3)C2=O)cc1OC (stereo not given)	0.2	9.2	3.7	·	5.4	-19.4
Nc1cccc2c(=O)c3ccccc3[nH]c12	-0.3	14.6	-3.4	1.4	0.5	10.2
C[C@H]1CCCCO[C@H](CN(C)S(=O)(=O)c2ccc(Cl)cc2)[C@@H](C)CN([C@@H](C)CO)C(=O)c2cc(NS(=O)(=O)c3cccs3)ccc2O1	-0.6	-20.6[16.7 µM]	-1.7	89.1*	-0.9	-2.7
c1ccc(-c2noc(CC3CCCCC3)n2)cc1	42.9*	-14.5	-6.5	-0.7	-14.0	9.3
O=C(C[C@@H]1C[C@@H]2c3cc(NC(=O)Nc4ccccc4)ccc3O[C@@H]2[C@@H](CO)O1)NCc1ccccc1	-0.3	59.0*[16.7 µM]	-5.3	-0.4	-2.4	-2.7
O=C(CC(=O)c1cccs1)c1ccncc1	-0.1	-28.8	6.2	-5.9	-2.6	-22.3*
CN(CCNC(=O)c1ccc(CS(=O)(=O)c2ccc(Br)cc2)o1)CCc1ccccc1	0.2	8.4	-2.4	0.0	·	3.2
Cc1cc(NS(=O)(=O)c2ccc(NS(=O)(=O)c3ccc(CC(C)C)cc3)cc2)nc(C)n1	0.6	1.3	-17.4	·	6.6	-32.9
CCCS(=O)(=O)c1ccc(COC(=O)c2cccc(NC(=O)C(C)C)c2)cc1	-0.3	23.3	1.5	·	2.3	-39.1*
COC(=O)CSc1nccc(C)n1	43.6*	-72.3	0.9	·	3.5	·
O=C(Nc1ccc(F)cc1)C1CCCN1S(=O)(=O)c1ccc(Br)cc1 (stereo not given)	-0.2	80.5*	0.0	-1.4	·	-2.6
O=c1cc(-c2ccc(Cl)cc2)nc(N2CCN(c3ccccc3)CC2)[nH]1	0.0	-20.8	-5.7	0.3	-4.2	18.5
O=C(/C=C/c1ccccc1[N+](=O)[O-])N1CCN(c2ccc(F)cc2)CC1	0.1	10.6	-3.1	-4.9	·	-30.1*
CCn1ncc(Br)c1C(=O)Nc1cccc(F)c1	-0.1	-29.2	-0.8	·	4.0	-2.4
Cc1ccc(SCCN)cc1C	43.4*	10.5	-5.4	·	·	4.2
N/C(=N/OC(=O)c1ccccc1Cl)c1nonc1N	0.2	-71.5	0.8	·	-13.7	-23.5*
O=C(Nc1ccccc1)C1=C[C@@H](c2csc3ccccc23)C[C@@H](OCc2ccc(CO)cc2)O1	-0.4	-33.5	-2.2	-1.9	-22.8	1.1
CCOC(=O)CNc1ccc(C(=O)OCC)cc1[N+](=O)[O-]	·	-78.4	·	·	·	·
COc1ccc(Cn2nnnc2C(c2cc3cc(C)cc(C)c3[nH]c2=O)N2CCOCC2)cc1 (stereo not given)	·	131.0*	·	-0.1	-1.3	·
Cc1ccccc1Nc1n[nH]c(=S)s1	-0.4	-23.4	3.6	0.7	-9.5	-7.5
COC(=O)c1cc2c(c3c4cc(F)ccc4n(S(=O)(=O)c4cccc(C)c4)c13)C(=O)N(Cc1ccccc1OC)C2	0.2	44.2	0.0	·	·	4.2
Cc1cc(=O)[nH]c(NN=Cc2cc(Br)ccc2O)n1	-0.2	26.5	-0.8	-0.3	49.7*	-2.9
